Screening results deposited in PubChem by Broad Institute.
T cruzi repl: blocks replication of Trypanosoma cruzi | hit rate 1.4% among 300,000 | T. cruzi beta-gal in NIH3T3, luminescence, 90 h | inhibition, % (test concentration not listed) | AID 1885;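 active = mean inhibition across valid replicates above about 55%, limit read from the data; inconclusive = mean below that limit but half or more replicates reach it; inactive = mean below it, under half of replicates reach it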;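 note: signal also drops with host cell toxicity which is not excluded here; higher percent means less beta-gal luminescence so fewer parasites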
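Assay system: NIH/3T3 host cells with β-galactosidase reporter T. cruzi; input: 5,000 host fibroblasts per well; compound: single 50 nL compound addition per well in DMSO; timing: ≥90 h infection period, 3 h prior cell attachment; measured by: GalScreen β-gal luminescence, detergent lysis, 60 min; evaluation: percent inhibition of parasite-derived β-gal signal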
Calb FLC: affects C. albicans growth with fluconazole; C. albicans CaCi-2 + fluconazole, Alamar Blue growth, 48 h; hit rate 0.57% among 300,000; growth inhibition, % (concentration not given with the values);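 active = growth inhibition above about 58% in most replicates, limit read from the data, passing the limit was not always enough; inconclusive = exactly half the replicates above a set limit; inactive = most replicates below a set limit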;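 note: all wells also contain fluconazole at 8 µg/ml as a sub-toxic cotreatment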
HIF activator: HIF pathway transcriptional activation. hit rate 0.32% among 300,000. AID 1910. U2OS HRE-luciferase reporter, luminescence; normalized: DMSO 0%, desferrioxamine 100%. activation, % at 7.5 µM (by protocol);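 active = mean activation of at least 10% of the iron chelator positive control signal, with at least half of replicates also reaching 10%; inconclusive = mean and replicate majority disagree about reaching 10%; inactive = mean and most replicates under 10%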
HSF1 inh: HSF1 inhibition. NIH3T3-HGL HSE-luciferase, MG132-induced, luminescence 8 h; stronger effect = lower value. activity change, negative = inhibition, % at 7.5 µM (by protocol). hit rate 0.77% among 300,000. AID 2098;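 active = more than half of replicate wells show activity change below -50%, luminescence cut by over half; inconclusive = some wells, but at most half, below -50%; inactive = no replicate well below -50%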;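 note: luciferase reports HSF-1 transcriptional activity via heat shock element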
HSF1 activator: increases HSF-1 driven luciferase reporter signal | activation, % at 9 µM | NIH3T3-HGL HSF-1 luciferase reporter, MG132, 8 h; 100% = twice DMSO control signal | AID 504408 | hit rate 1.7% among 300,000;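 active = mean replicate activation of at least 50% with a set share of replicates each reaching 50%; inconclusive = only one of those two conditions met; inactive = mean below 50% and too few replicates reaching it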
A number is an active result; i = inactive; ? = inconclusive; nt = not tested or not shown; ! = a repeat was not active. Compounds with a hit are over-represented: about 4.4% of the library has one in this group of screens.

SMILES | T cruzi repl | Calb FLC | HIF activator | HSF1 inh | HSF1 activator
CSCCC(=O)Nc1cc(S(=O)(=O)N2CCOCC2)ccc1N1CCN(C)CC1 | 64.5 | i | i | i | i
O=S1(=O)N=C(Nc2ccc(N3CCOCC3)cc2)c2ccccc21 | i | 86 | i | i | i
S=C(NCc1ccccc1)Nc1cccc2ccccc12 | i | i | i | i | i
O=C1CCCC(O)=C1C=Nc1ccc2c(c1)oc1ccccc12 | i | i | i | i | i
CN1CCN(C(=S)c2ccc(-c3cccc(Cl)c3Cl)o2)CC1 | i | i | i | i | 67.6
O=[N+]([O-])c1ccc2c(c1)C=C1CCCCC1(N1CCCC1)O2 (stereo not given) | i | i | i | i | i
Cc1ccc(-c2cc(-c3ccc(F)cc3)n[nH]2)c(O)c1 | i | i | i | i | i
Cc1cccc(/C(N)=N/OC(=O)N2CCOCC2)c1 | 60 | i | i | i | i
CN(C)CCCNc1ccc(-c2nn(C)c(=O)c3ccccc23)cc1[N+](=O)[O-] | 68 | i | i | i | i
CC1CCC(C(C)C)C(OC(=O)Cn2c(-c3ccc(Br)cc3)[n+](C)c3ccccc32)C1 (stereo not given) | 63! | 108 | i | i | i
CCOC(=O)c1c(NC(=S)Nc2ccccc2)sc2c1CC(C)(C)SC2 | i | i | i | i | i
Cc1cc(=O)[nH]c2c1c(=O)[nH]n2C1CC(C)N(C)CC1C (stereo not given) | i | i | i | -57.1 | i
CC(C)(C)C(=O)Cn1c(=N)n(Cc2ccccc2Cl)c2ccccc21 | 57 | i | i | i | i
CCCc1nnc(NC(=O)CCC(=O)Nc2ccc(Br)cc2)s1 | i | i | i | i | i
COC(=O)c1c(C)[nH]c(O)c1C=Nc1ccc(C(C)C)cc1 | 58 | i | i | i | i
Cc1[nH]c2ccccc2c1/C=C/c1nc2ccccc2c(=O)[nH]1 | i | i | i | i | 80.2
CN(C)CCN(C(=O)c1ccc(S(=O)(=O)N(C)c2ccccc2)cc1)c1nc2cc3c(cc2s1)OCCO3 | ? | i | i | i | i
O=C(NNc1ccccc1)Nc1ccccc1F | i | i | i | i | i
C=CCn1c(SCC#N)nc2ccccc2c1=O | i | i | i | i | 53
O=C(c1cc(C2CC2)nc2ccccc12)N1N=C(C(F)F)CC1(O)C(F)F (stereo not given) | i | i | i | i | i
CCOc1cc(/C=C2/NC(=O)N(Cc3ccccc3F)C2=O)ccc1O | i | i | i | i | 86
c1ccc(SCCc2ccncc2)cc1 | i | i | i | i | i
COc1ccccc1COCC(O)CNCCc1ccc(C(F)(F)F)cc1 (stereo not given) | i | i | i | i | i
Oc1ccc(N2CCN(Cc3ccc(OCCCN4CCCCC4)cc3)CC2)cc1 | 69.0 | i | i | i | i
CCCC(=O)Nc1c2c(nn1-c1ccc([N+](=O)[O-])cc1)CS(=O)(=O)C2 | i | i | i | i | i
SMILES | T cruzi repl | Calb FLC | HIF activator | HSF1 inh | HSF1 activator
COc1ccc(-n2nc([N+](=O)[O-])c(=NCCc3ccc(C)cc3)n2O)cc1 | i | i | i | i | i
O=C(NC1=NCCS1)C1CC(=O)N(c2ccc(F)cc2)C1 (stereo not given) | i | i | i | i | 87
S=C(NCCc1ccccc1)N1CCN(Cc2ccc(Cl)c(Cl)c2)CC1 | i | i | i | -62 | i
S=C(c1ccc(-c2ccc(Cl)cc2)o1)N1CCCCC1 | i | ? | i | i | 100.7
CCOC(=O)Cn1c(S(=O)(=O)Cc2ccc(F)cc2)nc(-c2ccccc2)c1-c1ccccc1 | i | ? | i | i | 88.9
COc1ccc(C(CCN)Cc2ccccc2)cc1 (stereo not given) | 89.4 | i | i | i | i
CCOc1ccc(Br)cc1CNc1ccc2c(c1)OCCO2 | i | i | i | -56 | i
CCOC(=O)c1c(-c2cccs2)csc1NC(=O)CC(C)C | i | i | i | i | i
COC(=O)c1[nH]c2ccc(Cl)cc2c1NC(=O)CN1CCc2cc(OC)c(OC)cc2C1 | i | i | i | i | i
CN(CC(=O)NCc1ccccc1Cl)S(=O)(=O)c1cccs1 | i | i | i | i | i
COc1ccc2nc(N3C(=O)/C(=C/c4ccccc4)NC3=S)sc2c1 | i | i | i | i | i
CC(C)C(=O)Nc1ccccc1-c1nc2ccccc2[nH]c1=O | i | i | i | i | i
Cc1ccc(C(=O)OCC(=O)N2CCOCC2)cc1 | i | i | i | i | i
O=C(Nc1ccccc1C(=O)OCC(=O)c1c[nH]c2ccccc12)c1ccco1 | i | i | i | i | 104.9
O=C(OCN1C(=O)c2ccccc2C1=O)c1ccccc1 | i | i | i | i | 75.4
Cc1ccc(N/C(SCc2ccccc2C)=C(/C#N)C(=O)NCc2ccco2)cc1C | 60 | i | i | i | i
CCOC(=O)CSc1nc2c(c(=O)[nH]1)C(C)(CC)Cc1ccccc1-2 (stereo not given) | i | i | i | i | i
Fc1ccc(-n2c(Cn3nnc4ccccc43)n[nH]c2=S)cc1 | i | i | i | i | i
CCOC(=O)c1c(C)[nH]c(C(=O)N/N=C\c2ccccc2Cl)c1C | i | i | i | i | i
CC(=O)/C=C(\C)N=Nc1c(O)[nH]c2ccccc12 | i | i | i | i | i
O=C(O)CSc1c2ccccc2cc2ccccc12 | i | i | i | i | i
NC(=O)c1ccccc1NC(=O)CSc1nc2c(c(=O)[nH]1)CCCC2 | i | i | i | i | i
O=C(OCCN1C(=O)c2ccccc2C1=O)c1ccccc1 | nt | i | nt | nt | nt
Cc1ccnc(N2CCCC(C(=O)Nc3cccc(C)c3C)C2)n1 (stereo not given) | i | i | i | i | i
Cc1ccc(O)c(-c2cc(-c3cccc(Br)c3)n[nH]2)c1 | i | 99 | i | i | 67
SMILES | T cruzi repl | Calb FLC | HIF activator | HSF1 inh | HSF1 activator
Cc1ccc(Nc2cc(-n3cccn3)ncn2)c(C)c1 | i | i | nt | i | 52.0
CCOC(=O)C1=C(Nc2ccccc2)CC(C)(O)C(C(=O)OCC)C1c1ccccc1 (stereo not given) | 76 | i | i | i | i
CCN1/C(=C/C(C)=C/c2sc3ccccc3[n+]2CC)Sc2ccccc21 | i | 103 | i | i | i
CCN(CC)CCN(C(=O)c1ccc2ccccc2c1)c1nc2ccc(OC)cc2s1 | i | 98.7 | i | i | i
Cc1ccc(-c2nnc(Sc3nc4ccccc4o3)c3ccccc23)cc1 | i | i | 93.9 | i | i
Cc1[nH][nH]c(=O)c1C=NCc1cccnc1 | i | i | i | i | i
C/C(=N\Nc1ccc([N+](=O)[O-])cc1)c1ccc(O)cc1 | i | 113 | i | i | i
ClCC1CSC(=NC23CC4CC(CC(C4)C2)C3)O1 (stereo not given) | i | i | i | i | 59.5
Cc1ccn2c(NC3CCCC3)c(-c3ccccn3)nc2c1 | 65 | i | i | i | i
